Assay results from ChEMBL document CHEMBL1153083, “Antiprotozoal, anticancer and antimicrobial activities of dihydroartemisinin acetal dimers and monomers” (Bioorg Med Chem, 2009).
pIC50: −log10 of the molar value.

Key:
Plasmodium falciparum [1] = assay: Antiplasmodial activity against Plasmodium falciparum D6 infected in RBCs by parasitic LDH release assay; type: functional, organism-based
In short: (§1)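 Infected erythrocytes at 2% parasitemia and 2% hematocrit, in RPMI 1640 with 10% human serum and amikacin 60 μg/mL, were exposed to serial dilutions under N2/O2/CO2 (90:5:5) at 37°C for 72 h. LDH was read with Malstat reagent (30 min), then NBT/PES in the dark (60 min), stopped with 5% acetic acid, at 650 nm. IC50 came from percent growth dose-response curves.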

[2] = Selectivity index, ratio of TC50 for african green monkey (Cercopithecus aethiops) Vero cells to IC50 for Plasmodium falciparum D6; type: toxicity, cell-based
Plasmodium falciparum [3] = assay: Antiplasmodial activity against Plasmodium falciparum W2 infected in RBCs by parasitic LDH release assay; type: functional, organism-based; in short: as §1
[4] = Selectivity index, ratio of TC50 for african green monkey (Cercopithecus aethiops) Vero cells to IC50 for Plasmodium falciparum W2; type: toxicity, cell-based
[5] = Toxicity against african green monkey Vero cells; type: cell-based; settings: chlorocebus sabaeus
In short: (§2)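 Cells seeded at 25,000 per well and incubated 24 h, then exposed to samples for 48 h. Viable cells were counted by neutral red, with DMSO as vehicle control. IC50 or TC50 values were derived from logarithmic plots of growth inhibition versus concentration.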

Leishmania donovani = assay: Antileishmanial activity against Leishmania donovani promastigotes after 48 hrs by alamar blue assay; type: functional, organism-based; settings: Leishmania donovani, 48 h; for pIC50: read-out: IC50
SK-MEL = assay: Cytotoxicity against human SK-MEL cells after 48 hrs by neutral red assay; type: functional, cell-based; settings: for IC50: sk-mel; for pIC50: Homo sapiens, SK-MEL, 48 h, read-out: IC50; in short: as §2
KB = assay: Cytotoxicity against human KB cells after 48 hrs by neutral red assay; type: functional, cell-based; settings: for IC50: kb; for pIC50: Homo sapiens, KB, 48 h, read-out: IC50; in short: as §2
BT-549 = assay: Cytotoxicity against human BT549 cells after 48 hrs by neutral red assay; type: functional, cell-based; settings: for IC50: bt-549; for pIC50: Homo sapiens, BT-549, 48 h, read-out: IC50; in short: as §2
SK-OV-3 = assay: Cytotoxicity against human SKOV3 cells after 48 hrs by neutral red assay; type: functional, cell-based; settings: sk-ov-3; in short: as §2
Vero = assay: (§3) Toxicity against african green monkey Vero cells after 48 hrs by neutral red assay; type: cell-based; settings: chlorocebus sabaeus, vero, 48 h; in short: as §2
[6] = Toxicity against pig LLC-PK11 cells after 48 hrs by neutral red assay; type: cell-based, Sus scrofa; settings: for CC50 at 48 h: LLC-PK11 cells, read-out: TC50; in short: as §2
Candida albicans = assay: Antifungal activity against Candida albicans ATCC 90028 by modified CLSI/NCCLS method; type: functional, organism-based; settings: for pIC50: Candida albicans, ATCC 90028, read-out: IC50
Nakaseomyces glabratus = assay: Antifungal activity against Candida glabrata ATCC 90030 by modified CLSI/NCCLS method; type: functional, organism-based
Pichia kudriavzevii = assay: Antifungal activity against Candida krusei ATCC 6258 by modified CLSI/NCCLS method; type: functional, organism-based; settings: for pIC50: Pichia kudriavzevii, ATCC 6258, read-out: IC50
Cryptococcus neoformans = assay: Antifungal activity against Cryptococcus neoformans ATCC 90113 by modified CLSI/NCCLS method; type: functional, organism-based
Aspergillus fumigatus = assay: Antifungal activity against Aspergillus fumigatus ATCC 90906 by modified CLSI/NCCLS method; type: functional, organism-based
Staphylococcus aureus [7] = assay: Antibacterial activity against Staphylococcus aureus ATCC 29213 by modified CLSI/NCCLS method; type: functional, organism-based
Staphylococcus aureus [8] = assay: Antibacterial activity against methicillin-resistant Staphylococcus aureus ATCC 43300 by modified CLSI/NCCLS method; type: functional, organism-based
Escherichia coli = assay: Antibacterial activity against Escherichia coli ATCC 35218 by modified CLSI/NCCLS method; type: functional, organism-based; settings: for pIC50: Escherichia coli, ATCC 35218, read-out: IC50
Pseudomonas aeruginosa = assay: Antibacterial activity against Pseudomonas aeruginosa ATCC 27853 by modified CLSI/NCCLS method; type: functional, organism-based
[9] = system: Mycobacterium intracellulare; assay: Antibacterial activity against Mycobacterium intracellular ATCC 23068 by Franzblau method; type: functional, organism-based; settings: for pIC50: Mycobacterium intracellulare, ATCC 23068, read-out: IC50
[10] = as §3; type: cell-based; settings: chlorocebus sabaeus, Vero cells; read-out: TC50; in short: as §2
[11] = Cytotoxicity against human NCI60 cells after 48 hrs by neutral red assay; type: functional; settings: NCI60, 48 h

| Structure (SMILES) | pIC50 (Plasmodium falciparum [1]) | selectivity ratio [2] | pIC50 (Plasmodium falciparum [3]) | selectivity ratio [4] | CC50 [5] | IC90 (Leishmania donovani) | pIC50 (Leishmania donovani) | IC50 (SK-MEL) | IC50 (KB) | IC50 (BT-549) | IC50 (SK-OV-3) | TC50 (Vero) | CC50 at 48 h [6] | IC50 (Nakaseomyces glabratus) | pIC50 (Cryptococcus neoformans) | IC50 (Aspergillus fumigatus) | IC50 (Staphylococcus aureus [7]) | IC50 (Staphylococcus aureus [8]) | IC50 (Pseudomonas aeruginosa) | IC50 (Candida albicans) | other results |
| --- | --- | --- | --- | --- | --- | --- | --- | --- | --- | --- | --- | --- | --- | --- | --- | --- | --- | --- | --- | --- | --- |
| C[C@H]1[C@@H](OCC(=O)CO)O[C@@H]2O[C@@]3(C)CC[C@H]4[C@H](C)CC[C@@H]1[C@@]24OO3 | 8.10 | > 1700 | 8.15 | > 1900 | > 13.3 µM | 112 µM | 4.59 | Not Active | Not Active | Not Active | Not Active | Not Active | 20.8 µM | Not Active | 5.19 | Not Active | Not Active | Not Active | Not Active | – | pIC50 (Candida albicans): < 4.25; pIC50 (Pichia kudriavzevii): < 4.25; IC50 (Escherichia coli): Not Active; IC50 [9]: Not Active |
| C[C@H]1[C@@H](OCC[C@@H](CO[C@H]2O[C@@H]3O[C@@]4(C)CC[C@H]5[C@H](C)CC[C@@H]([C@H]2C)[C@@]35OO4)O[C@H]2O[C@@H]3O[C@@]4(C)CC[C@H]5[C@H](C)CC[C@@H]([C@H]2C)[C@@]35OO4)O[C@@H]2O[C@@]3(C)CC[C@H]4[C@H](C)CC[C@@H]1[C@@]24OO3 | 6.53 | 18 | 6.61 | 22 | 5.25 µM | 44.2 µM | 5.30 | – | – | – | Not Active | – | 0.07 µM | Not Active | 4.78 | Not Active | Not Active | Not Active | Not Active | Not Active | pIC50 (SK-MEL): 6.62; pIC50 (KB): 6.96; pIC50 (BT-549): 7.22; CC50 at 48 h [10]: > 1.1 µM; IC50 (Pichia kudriavzevii): Not Active; IC50 (Escherichia coli): Not Active; pIC50 [9]: < 4.66 |
| C[C@H]1[C@@H](OCc2cc(O)cc(O[C@H]3O[C@@H]4O[C@@]5(C)CC[C@H]6[C@H](C)CC[C@@H]([C@H]3C)[C@@]46OO5)c2)O[C@@H]2O[C@@]3(C)CC[C@H]4[C@H](C)CC[C@@H]1[C@@]24OO3 | 8.52 | > 2380 | 8.38 | > 1700 | > 7.07 µM | 32.7 µM | 5.23 | Not Active | Not Active | Not Active | Not Active | Not Active | – | – | 5.83 | Not Active | – | Not Active | Not Active | Not Active | TC50 ([6]; llc-pk11, 48 h): Not Active; pIC50 (Escherichia coli): 4.65; IC50 [9]: Not Active; GI50 [11]: 0.0245 µM; TGI [11]: 2.82 µM; CC50 ([11]; read-out: LC50 (the source's name)): 15.1 µM |
| C[C@H]1[C@@H](OCC[C@H](O)CO[C@H]2O[C@@H]3O[C@@]4(C)CC[C@H]5[C@H](C)CC[C@@H]([C@H]2C)[C@@]35OO4)O[C@@H]2O[C@@]3(C)CC[C@H]4[C@H](C)CC[C@@H]1[C@@]24OO3 | 7.36 | > 170 | 7.34 | > 164 | > 7.45 µM | 9.4 µM | 5.60 | – | – | – | Not Active | – | 0.1 µM | – | 5.80 | – | – | – | Not Active | – | pIC50 (SK-MEL): 6.62; pIC50 (KB): 6.80; pIC50 (BT-549): 7.10; CC50 at 48 h [10]: > 1.57 µM; pIC50 (Candida albicans): 4.99; pIC50 (Nakaseomyces glabratus; Nakaseomyces glabratus, ATCC 90030, read-out: IC50): < 4.50; pIC50 (Pichia kudriavzevii): < 4.50; pIC50 (Aspergillus fumigatus; Aspergillus fumigatus, ATCC 90906, read-out: IC50): 5.28; pIC50 (Staphylococcus aureus [7]; Staphylococcus aureus, ATCC 29213, read-out: IC50): 4.78; pIC50 (Staphylococcus aureus [8]; Staphylococcus aureus, ATCC 43300, read-out: IC50): < 4.50; pIC50 (Escherichia coli): 4.87; pIC50 [9]: < 4.50 |
| C[C@H]1[C@@H](OCc2cc(O)cc(O)c2)O[C@@H]2O[C@@]3(C)CC[C@H]4[C@H](C)CC[C@@H]1[C@@]24OO3 | 7.68 | > 560 | 7.68 | > 567 | > 11.7 µM | 24.6 µM | 5.24 | Not Active | Not Active | Not Active | Not Active | Not Active | 2.46 µM | Not Active | 4.73 | Not Active | Not Active | Not Active | Not Active | Not Active | IC50 (Pichia kudriavzevii): Not Active; pIC50 (Escherichia coli): 4.31; pIC50 [9]: < 4.31 |
